Results published in ChEMBL document CHEMBL1138079 (J Med Chem, 2006).

Legend:
V79 [1] = experiment: Antiproliferative activity against NTR expressing chinese hamster V79 cells after 72 hrs; format: functional, cell-based, Cricetulus griseus
Method in brief: (§1)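 V79 Chinese hamster fibroblasts: NTR⁺ cells stably transfected with a bicistronic NTR/puromycin-resistance vector and kept under puromycin selection; vector-only NTR⁻ controls. Seeded 1000 cells/well, recovered 24 h, then exposed to serially diluted drug for 3 days at 37 °C, initially up to 100 µM. SRB stain read at 570 nm. IC50 interpolated; ratio is NTR⁻/NTR⁺ IC50.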

V79 [2] = experiment: Antiproliferative activity against chinese hamster V79 cells after 1 hr; format: functional, cell-based; settings: Cricetulus griseus, V79, 1 h
Method in brief: (§2)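 Same stable NTR⁺ and vector-only NTR⁻ V79 pair, seeded 1000 cells/well and recovered 24 h. Cells exposed to drug for 1 h only, initially up to 100 µM, then given drug-free medium. SRB viability was read 3 days after drug addition. IC50 is the concentration giving 50% of control cell number; ratio is NTR⁻/NTR⁺.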

nitroreductase = experiment: (§3) Half life in phosphate buffer at pH 7 at 37 degC assessed as reduction by Escherichia coli nitroreductase by NR assay; format: ADME; settings: Escherichia coli, Escherichia coli nitroreductase in phosphate buffer
Method in brief: (§4)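 Substrate at 0.2 mM with 1 mM NADH in 10 mM sodium phosphate buffer, pH 7.0, at 37 °C. Reaction started by adding 1.8 µg E. coli nitroreductase; 2 mM cysteine added for one compound. Aliquots taken at intervals, quenched with acetonitrile, frozen, then analysed by HPLC. Half-life calculated from substrate disappearance.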

SK-OV-3 [3] = experiment: Antiproliferative activity against NTR expressing human SKOV3 cells after 18 hrs; format: functional, cell-based
Method in brief: (§5)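 SKOV3 ovarian carcinoma cells stably transduced with a retroviral NTR vector and selected with 1 mg/mL G418, compared with parental SKOV3. Plated at 20 000 cells/well and allowed to adhere 24 h. Prodrug range given for 18 h, then replaced with drug-free medium. MTT survival read 2 days later. Ratio is NTR⁻/NTR⁺ IC50.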

V79 [4] = experiment: Antiproliferative activity against chinese hamster V79 cells after 72 hrs; format: functional, cell-based, Cricetulus griseus; method in brief: as §1
SK-OV-3 [5] = experiment: Ratio for antiproliferative activity against NTR- SKOV3 cells to NTR+ SKOV3 cells after 18 hrs; format: functional, Homo sapiens; method in brief: as §5
V79 [6] = experiment: Ratio for antiproliferative activity against NTR- V79 cells to NTR+ V79 cells after 1 hr; format: functional, cell-based, Cricetulus griseus; method in brief: as §2
SK-OV-3 [7] = experiment: Antiproliferative activity against human SKOV3 cells infected with 100 pfu/cell retrovirus after 18 hrs; format: functional, cell-based
SK-OV-3 [8] = experiment: Antiproliferative activity against human SKOV3 cells after 18 hrs; format: functional, cell-based; method in brief: as §5
SK-OV-3 [9] = experiment: Ratio for antiproliferative activity against NTR- SKOV3 cells to NTR+ SKOV3 cells infected with 10 pfu/cell retrovirus after 18 hrs; format: functional, Homo sapiens
SK-OV-3 [10] = experiment: Antiproliferative activity against human SKOV3 cells infected with 10 pfu/cell retrovirus after 18 hrs; format: functional, cell-based; settings: SK-OV-3, 18 h
V79 [11] = experiment: Antiproliferative activity against NTR expressing chinese hamster V79 cells after 1 hr; format: functional, cell-based, Cricetulus griseus; method in brief: as §2
V79 [12] = experiment: Ratio for antiproliferative activity against NTR- V79 cells to NTR+ V79 cells after 72 hrs; format: functional, Cricetulus griseus; method in brief: as §1
SK-OV-3 [13] = experiment: Ratio for antiproliferative activity against NTR- SKOV3 cells to NTR+ SKOV3 cells infected with 100 pfu/cell retrovirus after 18 hrs; format: functional, Homo sapiens
[14] = as §3; format: ADME; settings: buffer; method in brief: as §4
SK-OV-3 [15] = experiment: Antiproliferative activity against NTR expressing human SKOV3 cells […] after 18 hrs; format: functional, cell-based

SMILES	IC50 (V79 [1]; Cricetulus griseus, V79, 72 h)	IC50 (V79 [2])	half-life (nitroreductase)	IC50 (SK-OV-3 [3]; Homo sapiens, SK-OV-3, 18 h)	IC50 (V79 [4]; Cricetulus griseus, V79, 72 h)	Ratio (SK-OV-3 [5])	Ratio (V79 [6])	IC50 (SK-OV-3 [7]; Homo sapiens, SK-OV-3, 18 h)	IC50 (SK-OV-3 [8]; Homo sapiens, SK-OV-3, 18 h)	IC50 (V79 [11]; Cricetulus griseus, V79, 1 h)	Ratio (V79 [12])	Ratio (SK-OV-3 [13])	IC50 (V79 [1]; v79)	T1/2 [14]	IC50 (SK-OV-3 [15]; sk-ov-3)	further results
NP(=O)(OCc1ccc([N+](=O)[O-])cc1)N(CCCl)CCCl (racemic)	0.0004 µM	> 100 µM	2.3 min	0.16 µM	67 µM	>5600	>10000	> 1000 µM	> 890 µM	0.01 µM	170000	>830	–	–	–	Ratio (SK-OV-3 [9]): >160; IC50 (SK-OV-3 [10]): > 1000 µM
O=[N+]([O-])c1ccc(C2CCNP(=O)(N(CCCl)CCCl)N2)cc1 (racemic; cis)	–	–	6.4 min	–	56.8 µM	–	–	–	–	–	12	–	4.6 µM	–	–	–
O=[N+]([O-])c1ccc(C2CCOP(=O)(N(CCCl)CCCl)N2)cc1 (racemic; cis)	–	–	–	–	–	>1.9	–	–	–	–	>2.2	>1.9	45.3 µM	11.9 min	530 µM	IC50 (SK-OV-3 [3]; sk-ov-3): 530 µM
O=[N+]([O-])c1ccc(C2CCNP(=O)(N(CCCl)CCCl)O2)cc1 (racemic; cis)	–	–	–	–	–	>440	>290	–	–	–	29000	150	0.029 µM	5.2 min	4.7 µM	IC50 (V79 [4]; v79): 832 µM; IC50 (SK-OV-3 [7]; sk-ov-3): 680 µM; IC50 (SK-OV-3 [8]; sk-ov-3): > 930 µM; IC50 (V79 [11]; v79): 0.34 µM
O=[N+]([O-])c1ccc(C2CCNP(=O)(N(CCCl)CCCl)N2)cc1 (racemic; trans)	–	–	–	–	–	–	–	–	–	–	>2.1	–	48.3 µM	4.2 min	–	IC50 (V79 [4]; v79): > 100 µM
O=[N+]([O-])c1ccc(C2CCOP(=O)(N(CCCl)CCCl)N2)cc1 (racemic; trans)	51.5 µM	–	–	–	> 100 µM	>4.8	–	> 1000 µM	> 1000 µM	–	>1.9	>4.5	–	2.9 min	220 µM	IC50 (SK-OV-3 [3]; sk-ov-3): 210 µM
O=[N+]([O-])c1ccc(C2CCNP(=O)(N(CCCl)CCCl)O2)cc1 (racemic; trans)	0.027 µM	> 100 µM	3.9 min	2.1 µM	608 µM	270	>590	> 1000 µM	570 µM	0.17 µM	23000	>200	–	–	–	IC50 (SK-OV-3 [15]; Homo sapiens, SK-OV-3, 18 h): 5 µM
O=P1(N(CCCl)CCCl)NC(OO)CCO1 (stereo not given) [PERFOSFAMIDE]	2.7 µM	–	–	–	3.1 µM	–	–	–	–	–	1.1	–	–	–	–	–
NC(=O)c1cc(N2CC2)c([N+](=O)[O-])cc1[N+](=O)[O-] [TRETAZICAR]	0.036 µM	> 100 µM	5 min	2 µM	254 µM	>400	>320	> 1000 µM	> 790 µM	0.31 µM	7100	>210	–	–	–	Ratio (SK-OV-3 [9]): 12; IC50 (SK-OV-3 [10]): 625 µM
